In ChEMBL document CHEMBL1129030, “Potent, selective, orally active 3-oxo-1,4-benzodiazepine GPIIb/IIIa integrin antagonists” (J Med Chem, 1996):
Values joined by “and” are separate entries in the source; they are usually repeats but may differ in a detail not shown here. Identical values can stand only once.

Columns and labels:
[1] = target: Integrin alpha-IIb/beta-3 (Homo sapiens, UniProt P05106+P08514); assay: Inhibition of binding to purified integrin alphaIIb-beta3 of human platelets
Canis familiaris [2] = species on record: Canis familiaris; assay: Duration for maximal inhibition of platelet aggregation in canine; type: functional, Canis lupus familiaris
Outline: (§1)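 Conscious dogs dosed either by intravenous bolus or by short intraduodenal infusion through a catheter, at 0.3–3 mg/kg. Blood was drawn serially for up to 390 min. Platelet aggregation was measured ex vivo in collagen-stimulated canine whole blood. The readouts were maximal % inhibition, time to maximal inhibition, duration of maximal inhibition, and % inhibition at 390 min.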

Canis familiaris [3] = assay: Ex vivo inhibition of platelet aggregation in canine whole blood/collagen at a dose of 0.3 mg/kg after i.d. administration at 390 min; type: functional; details: Canis lupus familiaris, 6.5 h, route intraduodenal; outline: as §1
Canis familiaris [4] = assay: Ex vivo inhibition of platelet aggregation in canine whole blood/collagen at a dose of 0.3 mg/kg after i.v. administration at 390 min; type: functional; details: Canis lupus familiaris, 6.5 h, route intravenous; outline: as §1
Canis familiaris [5] = assay: Ex vivo inhibition of platelet aggregation in canine whole blood/collagen at a dose of 0.3 mg/kg after i.v. administration; range is 90-100; type: functional; details: Canis lupus familiaris, route intravenous; outline: as §1
Canis familiaris [6] = assay: Ex vivo inhibition of platelet aggregation in canine whole blood/collagen at a dose of 3 mg/kg after i.d. administration; range is 90-100; type: functional; details: Canis lupus familiaris, route intraduodenal; outline: as §1
Canis familiaris [7] = species on record: Canis familiaris; assay: Time required for maximal inhibition of platelet aggregation in canine; type: functional, Canis lupus familiaris; outline: as §1
Homo sapiens = species on record: Homo sapiens; assay: In vitro Inhibitory activity against patelet aggregation in human platelet-rich plasma induced by ADP; type: functional
Canis familiaris [8] = assay: Ex vivo inhibition of platelet aggregation in canine whole blood/collagen at a dose of 0.3 mg/kg after i.d. administration; […]; type: functional; details: Canis lupus familiaris, route intraduodenal; outline: as §1

Integrin alpha-IIb/beta-3, sequence (P05106 27-788 limits assumed): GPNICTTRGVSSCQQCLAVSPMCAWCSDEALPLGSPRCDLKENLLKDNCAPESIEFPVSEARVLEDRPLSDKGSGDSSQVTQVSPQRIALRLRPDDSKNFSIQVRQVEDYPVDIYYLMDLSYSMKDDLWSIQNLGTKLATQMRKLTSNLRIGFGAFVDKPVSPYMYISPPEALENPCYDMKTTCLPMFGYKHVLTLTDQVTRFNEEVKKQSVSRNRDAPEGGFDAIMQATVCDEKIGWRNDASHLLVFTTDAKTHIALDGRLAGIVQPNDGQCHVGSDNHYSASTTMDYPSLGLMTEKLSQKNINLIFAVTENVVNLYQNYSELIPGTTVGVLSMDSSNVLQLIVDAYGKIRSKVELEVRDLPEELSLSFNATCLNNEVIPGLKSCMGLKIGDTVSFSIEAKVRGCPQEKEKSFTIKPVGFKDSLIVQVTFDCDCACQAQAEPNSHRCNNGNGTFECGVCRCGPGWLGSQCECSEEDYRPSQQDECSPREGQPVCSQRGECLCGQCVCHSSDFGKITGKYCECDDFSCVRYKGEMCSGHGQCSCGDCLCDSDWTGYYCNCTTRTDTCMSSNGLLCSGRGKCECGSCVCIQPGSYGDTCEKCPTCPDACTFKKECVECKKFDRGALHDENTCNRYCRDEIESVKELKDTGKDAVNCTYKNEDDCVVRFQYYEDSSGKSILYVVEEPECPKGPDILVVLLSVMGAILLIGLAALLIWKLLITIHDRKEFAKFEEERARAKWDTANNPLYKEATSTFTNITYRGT
Integrin alpha-IIb/beta-3, sequence (P08514 32-887 limits assumed): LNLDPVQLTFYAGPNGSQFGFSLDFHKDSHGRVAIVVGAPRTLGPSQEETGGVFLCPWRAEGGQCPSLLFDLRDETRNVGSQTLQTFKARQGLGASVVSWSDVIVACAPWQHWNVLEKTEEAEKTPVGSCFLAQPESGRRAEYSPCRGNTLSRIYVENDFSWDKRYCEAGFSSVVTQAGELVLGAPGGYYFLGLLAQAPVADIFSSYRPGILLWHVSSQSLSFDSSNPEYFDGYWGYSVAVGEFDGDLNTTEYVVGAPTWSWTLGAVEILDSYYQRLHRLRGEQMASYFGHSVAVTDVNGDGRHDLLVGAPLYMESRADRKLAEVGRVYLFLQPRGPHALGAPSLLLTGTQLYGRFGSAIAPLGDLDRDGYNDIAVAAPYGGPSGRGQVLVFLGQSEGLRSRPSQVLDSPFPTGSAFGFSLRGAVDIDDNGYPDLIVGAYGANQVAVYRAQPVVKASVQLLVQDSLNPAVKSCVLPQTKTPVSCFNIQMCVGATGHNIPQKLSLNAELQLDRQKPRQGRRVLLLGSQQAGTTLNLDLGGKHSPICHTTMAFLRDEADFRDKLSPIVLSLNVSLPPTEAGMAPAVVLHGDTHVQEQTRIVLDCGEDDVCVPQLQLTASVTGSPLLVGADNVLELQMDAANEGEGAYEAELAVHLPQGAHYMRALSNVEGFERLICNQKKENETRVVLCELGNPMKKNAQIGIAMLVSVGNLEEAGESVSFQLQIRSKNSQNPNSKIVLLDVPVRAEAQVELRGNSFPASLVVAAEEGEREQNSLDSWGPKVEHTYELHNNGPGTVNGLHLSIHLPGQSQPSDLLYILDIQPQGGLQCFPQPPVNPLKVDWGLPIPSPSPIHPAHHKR
Integrin alpha-IIb/beta-3, sequence (P08514 891-1039 limits assumed): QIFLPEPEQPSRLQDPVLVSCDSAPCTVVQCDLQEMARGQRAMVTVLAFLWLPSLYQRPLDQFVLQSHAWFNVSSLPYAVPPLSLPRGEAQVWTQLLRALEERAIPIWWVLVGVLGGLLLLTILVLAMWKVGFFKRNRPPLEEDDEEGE

Row | Structure (SMILES) | Ki [1] [nM] | IC50 (Homo sapiens) [nM] | also measured
1 | CN1Cc2cc(C(=O)N3CCC(C4CCNCC4)CC3)ccc2NC(CC(=O)O)C1=O (configuration not stated) | 4 | 106 | Duration (Canis familiaris [2]): 240 min; inhibition in vivo at 0.3 mg/kg (Canis familiaris [3]): 60%; inhibition in vivo at 0.3 mg/kg (Canis familiaris [4]): 50%; inhibition in vivo at 0.3 mg/kg (Canis familiaris [5]): 90%; inhibition in vivo at 3 mg/kg (Canis familiaris [6]): 90%; Time (Canis familiaris [7]): 5 min and 10 min
2 | O=C(O)CC1Nc2ccc(C(=O)N3CCC(C4CCNCC4)CC3)cc2CN(CCc2ccccc2)C1=O (configuration not stated) | 1.5 | 20 | Duration (Canis familiaris [2]): 140 min; inhibition in vivo at 0.3 mg/kg (Canis familiaris [8]): 70%; inhibition in vivo at 0.3 mg/kg (Canis familiaris [5]): 90%; Time (Canis familiaris [7]): 10 min and 30 min
3 | CN(CCCC1CCNCC1)C(=O)c1ccc2c(c1)CN(CCc1ccccc1)C(=O)C(CC(=O)O)N2 (configuration not stated) | 8 | 60 | 
4 | CN(C(=O)c1ccc2c(c1)NC(CC(=O)O)C(=O)N(CCc1ccccc1)C2)c1ccc(C(=N)N)cc1 (configuration not stated) | 1.6 | 65 | 

Further lines, with some results ahead:

Row | Ki [1] [nM] | IC50 (Homo sapiens) [nM] | Structure (SMILES) | also measured
5 | 2.8 |  | N=C(N)c1ccc(NC(=O)c2ccc3c(c2)NC(CC(=O)O)C(=O)N(CCc2ccccc2)C3)cc1 (configuration not stated) | 
6 | 26 | 380 | N=C(N)c1cccc(NC(=O)c2ccc3c(c2)CN(CCc2ccccc2)C(=O)C(CC(=O)O)N3)c1 (configuration not stated) | 
7 |  | 57 | CN1C(=O)c2ccccc2SSc2ccccc2NC(=O)[C@H](CC(=O)O)NC(=O)CNC(=O)[C@@H]1CCCN=C(N)N [SKF-107260] | 
